We go through four compounds from ChEMBL document CHEMBL1150419, “Structure-activity relationships of a peptide inhibitor of the human FcRn:human IgG interaction” (Bioorg Med Chem, 2008).

Series [1] can be described thus: Stability in presence of subtilisin assessed as intact peptide after 18 hrs. The series is classed as ADME. The settings on record: subtilisin (protease solution); read-out: Stability. The method, boiled down: (§1)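 Peptide dissolved in PBS at 0.3 mg/mL and treated with a 470-fold molar excess of Subtilisin Carlsberg. The fraction of intact peptide remaining was recorded.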

The nature of series [2]: Stability in presence of subtilisin assessed as intact peptide after 1 hr. It is filed as ADME. The settings on record: subtilisin (protease solution); read-out: Stability. Put shortly:
as §1

Series [3] deals with T1, IgG receptor FcRn large subunit p51 (Homo sapiens, UniProt P55899). Kind of series: Inhibition of human IgG binding to soluble human FcRn by ELISA. Put shortly:
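Biotinylated soluble human FcRn immobilized on neutravidin plates, incubated with hIgG (3 nM, constant) and peptide at varying concentrations for 2 h at 37 °C. After washing, bound hIgG detected with peroxidase-conjugated hIgG-specific Fab fragments.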
(An ELISA detects its analyte on a solid surface through an enzyme-linked reagent.)

In series [4] the target is T1, IgG receptor FcRn large subunit p51. The experiment in a line: Binding affinity to human FcRn at pH 6 by surface plasmon resonance assay. Put shortly:
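Soluble human FcRn coupled to the dextran surface of a CM5 chip; peptide dilutions flowed over the chip. The equilibrium response at each dilution was plotted against concentration and fitted to a steady-state affinity model to give Kd.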
(In general: SPR reads the build-up and loss of mass on a sensor chip optically.)

Series [5] shares this target. The experiment in a line: Binding affinity to human FcRn at pH 7.4 by surface plasmon resonance assay. Put shortly: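 Soluble human FcRn coupled to the dextran surface of a CM5 chip; peptide dilutions flowed over the chip. Equilibrium response at each dilution plotted against concentration, and Kd fitted with a steady-state affinity model.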

Bridge positions count the residues as written; N and C are the ends. Peptide text beside a SMILES is read from it.

T1 sequence (P55899 whole entry, the tested form may be a part): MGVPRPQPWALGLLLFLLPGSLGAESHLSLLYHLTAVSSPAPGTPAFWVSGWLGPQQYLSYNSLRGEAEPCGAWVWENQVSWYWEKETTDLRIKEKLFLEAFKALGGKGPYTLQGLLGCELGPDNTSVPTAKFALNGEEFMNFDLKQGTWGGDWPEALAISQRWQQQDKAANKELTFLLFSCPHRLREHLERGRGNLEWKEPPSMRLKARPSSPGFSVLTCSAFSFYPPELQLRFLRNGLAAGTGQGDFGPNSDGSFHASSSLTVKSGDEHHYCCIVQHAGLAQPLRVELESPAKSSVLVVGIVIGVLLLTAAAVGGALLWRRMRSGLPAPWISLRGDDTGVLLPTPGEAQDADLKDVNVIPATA

As to `CC(C)C[C@@H](C(=O)N[C@@H](Cc1ccc(O)cc1)C(=O)N1CCC[C@H]1C(=O)N[C@@H](CS)C(=O)O)N(C)C(=O)CNC(=O)[C@@H](C)NC(=O)[C@H](Cc1ccccc1)NC(=O)[C@H](Cc1cnc[nH]1)NC(=O)CNC(=O)[C@@H](C)N(C)C(=O)[C@@H](NC(=O)[C@H](Cc1ccccc1)NC(=O)[C@@H](N)CCCNC(=N)N)C(C)(C)S`, the remaining at 18 h in series [1] came out at 95%. Besides, the remaining at 1 h in series [2] was found to be 100%. For the same compound, in series [3], the IC50 (usually the concentration that gives 50% inhibition) came to 8 µM.

With `CC(C)C[C@H](NC(=O)CNC(=O)CNC(=O)[C@H](Cc1ccccc1)NC(=O)[C@H](Cc1cnc[nH]1)NC(=O)CNC(=O)[C@@H](NC(=O)[C@@H](NC(=O)[C@H](Cc1ccccc1)NC(=O)[C@H](CCCNC(=N)N)NC(=O)[C@@H](N)CCC(N)=O)C(C)(C)S)[C@@H](C)O)C(=O)N[C@@H](Cc1ccc(O)cc1)C(=O)N1CCC[C@H]1C(=O)N[C@@H](CS)C(=O)N[C@@H](CC(N)=O)C(=O)NCC(=O)N1CCC[C@H]1C(=O)O`, the remaining at 18 h in series [1] was 0%. For the same compound, in series [2], the remaining at 1 h was found to be 5%. In series [3], the IC50 is 2 µM. For the same compound, in series [4], the Kd (in general, the concentration at which binding is half-saturated) came to 0.25 µM.

In the case of `C[C@@H](O)[C@H](NC(=O)[C@@H](NC(=O)[C@H](Cc1ccccc1)NC(=O)[C@H](CCCN=C(N)N)NC(=O)[C@@H](N)CCC(N)=O)C(C)(C)S)C(=O)NCC(=O)N[C@@H](Cc1cnc[nH]1)C(=O)N[C@@H](Cc1ccccc1)C(=O)N[C@H](Cc1ccccc1)C(=O)NCC(=O)N1CCC[C@H]1C(=O)N[C@@H](Cc1ccc(O)cc1)C(=O)N1CCC[C@H]1C(=O)N[C@@H](CS)C(=O)N[C@@H](CC(N)=O)C(=O)NCC(=O)N1CCC[C@H]1C(=O)O`, in series [1], the remaining at 18 h stood at 0%. In addition, the remaining at 1 h in series [2] came out at 5%. This compound gave an IC50 in series [3] of 39 µM. Besides, the Kd in series [4] came to 18.3 µM.

As for `CC[C@H](C)[C@@H]1NC(=O)CNC(=O)[C@H](CC(=O)O)NC(=O)[C@H]([C@@H](C)CC)NC(=O)[C@H](Cc2cnc[nH]2)NC(=O)CNC(=O)[C@H](CCC(=O)O)NC(=O)[C@H]([C@@H](C)CC)NC(=O)[C@@H](NC(=O)[C@H](Cc2ccc(O)cc2)NC(=O)[C@H](CO)NC(=O)[C@@H]2CCCN2)CSSC[C@@H](C(=O)N[C@@H](Cc2ccccc2)C(=O)N[C@@H](CC(N)=O)C(=O)N[C@@H](C)C(=O)O)NC(=O)[C@H](Cc2ccc(O)cc2)NC1=O` (H-PSYCIEGHIDGIYCFNA-OH; disulfide 4-14), the values for the Kd in series [5] and in series [4] were 76 µM and 8.8 µM, respectively. The IC50 in series [3] is 49 µM.
